Positions count from the first letter of the chain named. The source made the active and inactive calls. The calls are words filed in the database; no cut-off is given here.

In general, Tm refers to the temperature at which the thermal transition is half complete.

Test [1] has as its target T1, Tyrosine-protein phosphatase non-receptor type 11 (Homo sapiens) (UniProt Q06124).
T1 sequence (whole entry): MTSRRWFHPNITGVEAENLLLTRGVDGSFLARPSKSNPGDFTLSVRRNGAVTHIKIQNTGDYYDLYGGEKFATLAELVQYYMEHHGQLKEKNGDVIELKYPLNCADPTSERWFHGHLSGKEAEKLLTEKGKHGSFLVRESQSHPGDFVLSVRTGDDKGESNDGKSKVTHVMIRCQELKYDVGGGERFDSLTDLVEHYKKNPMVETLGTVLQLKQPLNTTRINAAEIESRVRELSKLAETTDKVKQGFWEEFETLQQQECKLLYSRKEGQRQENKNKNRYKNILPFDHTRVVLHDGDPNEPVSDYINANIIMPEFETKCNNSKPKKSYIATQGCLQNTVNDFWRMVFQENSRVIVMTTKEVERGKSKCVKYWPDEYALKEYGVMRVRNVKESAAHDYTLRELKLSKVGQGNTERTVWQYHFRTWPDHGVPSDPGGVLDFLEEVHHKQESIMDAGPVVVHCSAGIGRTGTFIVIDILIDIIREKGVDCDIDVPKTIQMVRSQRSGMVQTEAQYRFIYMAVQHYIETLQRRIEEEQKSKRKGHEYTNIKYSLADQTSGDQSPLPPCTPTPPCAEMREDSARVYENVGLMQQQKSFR
Kind of test: Binding affinity to His-tagged SHP2 (unknown origin) assessed as melting temperature at 60 uM measured every 50 secs by thermal shift assay (reference value: 43.5 +/- 0.95 degC).

Test [2] has as its target T1, Tyrosine-protein phosphatase non-receptor type 11 (Homo sapiens). In words: Ratio of IC50 for inhibition of recombinant full length human GST-tagged SHP2 PTP domain using pNPP as substrate pre-incubated for 15 mins before pNPP substrate addition and measured after 15 mins to IC50 for inhibition of wild type recombinant human SHP2 using H-Glu-Phe-pTyr-Ala-Glu-Val-Gly-Arg-Ser-Pro-Pro-Asp-Pro-Ala-Lys as substrate preincubated for 30 mins followed by substrate addition and measured after 30 mins by Malachite Green-reagent based assay.

The test system of test [3] is T2, Tyrosine-protein phosphatase non-receptor type 11 (Mus musculus), P35235 [E76K].
T2 sequence (whole entry): T1 sequence (whole entry) with E76K, M450V, A550V, K590R
In words: Inhibition of Ptpn11 E76K mutant in Ptpn11 E76K mutant /Mx1-Cre containing mouse bone marrow cells assessed as reduction in GM-CSF-induced colony forming units at 1.25 to 5 uM after 7 days by inverted microscopy. The procedure, abridged:
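Bone marrow from Ptpn11 E76K/+/Mx1-Cre+ and +/+/Mx1-Cre+ mice, 2×10⁴ cells/mL, in 0.9% methylcellulose IMDM with 30% FBS and GM-CSF 1.0 ng/mL, plus compound or DMSO. CFU-GM and CFU-M counted at day 7, normalized to WT DMSO colonies. Mean ± SD of three experiments.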

Test [4] relates to T3, Tyrosine-protein phosphatase non-receptor type 11 (Homo sapiens), Q06124 [E76K].
T3 sequence (whole entry): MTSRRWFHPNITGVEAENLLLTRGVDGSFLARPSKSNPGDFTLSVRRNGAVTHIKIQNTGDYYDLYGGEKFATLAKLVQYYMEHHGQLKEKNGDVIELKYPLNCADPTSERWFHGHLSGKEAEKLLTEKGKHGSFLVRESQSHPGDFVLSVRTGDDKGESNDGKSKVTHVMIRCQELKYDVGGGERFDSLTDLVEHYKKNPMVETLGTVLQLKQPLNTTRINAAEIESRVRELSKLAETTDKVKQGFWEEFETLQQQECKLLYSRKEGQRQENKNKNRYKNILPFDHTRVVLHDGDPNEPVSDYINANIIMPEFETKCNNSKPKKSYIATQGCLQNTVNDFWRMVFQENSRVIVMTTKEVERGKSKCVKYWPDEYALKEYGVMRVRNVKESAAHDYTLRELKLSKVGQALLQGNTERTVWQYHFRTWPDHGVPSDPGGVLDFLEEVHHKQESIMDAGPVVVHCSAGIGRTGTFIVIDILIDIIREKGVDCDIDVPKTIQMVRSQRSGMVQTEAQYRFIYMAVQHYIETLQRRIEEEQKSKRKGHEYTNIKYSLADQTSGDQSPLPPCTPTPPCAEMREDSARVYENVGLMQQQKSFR
In words: Inhibition of recombinant full length human GST-tagged SHP2 E76K mutant using phospho-peptide as substrate pre-incubated for 30 mins before substrate addition and measured after 30 mins.

As to `CCOc1cc(O)c(C(=O)/C=C/c2ccc(Cl)cc2Cl)cc1CN1CCC=C(n2c(=O)[nH]c3ccccc32)C1`, the Tm in test [1] was 48.2 °C. Also, the Ratio IC50 in test [2] is more than 2. The inhibition entry in test [3] was “Active”. In test [4], the inhibition entry is “Dose-dependent effect”.

Values taken from ChEMBL document CHEMBL4422612, “Small Molecule Inhibitor that Stabilizes the Autoinhibited Conformation of the Oncogenic Tyrosine Phosphatase SHP2” (J Med Chem, 2019).
